Test results published in publication PMC6644768 (ACS Omega, 2018).

Tests used:
Type in all cases: cell-based
tubulin in HeLa cells = assay: Soluble and polymeric tubulin in cells by western blot; conditions: 25 nM, control 2.1 ± 0.4
HeLa cells [1] = assay: Mitotic index by phospho-histone H3 staining; conditions: 20 nM; control 3 ± 0.2
Method in brief: (§1)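 HeLa cells exposed to 75 and 200 nM test compound or 20 nM reference agent for 12 h. Cells immunostained for phospho-histone H3 (Ser10), with DNA counterstained by Hoechst 33258. Mitotic index scored either from DNA morphology or as phospho-H3-positive cells. Experiment performed three times; error given as standard deviation.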

HeLa cells [2] = assay: Mitotic index by Hoechst 33258 staining; conditions: 20 nM; control 3 ± 0.6
Method in brief: as §1

A549 cells [3] = assay: Scratch wound healing assay; conditions: 100 nM
MCF 10A cells = assay: IC50 determination, sulforhodamine B assay, MCF 10A; conditions: one cell cycle
Method in brief: (§2)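 Sulforhodamine B proliferation assay as run for A549, but with cells exposed to test compound for one cell cycle. Read-out: TCA fixation, dye binding, Tris solubilization, absorbance at 520 nm. IC50 fitted by nonlinear regression; each cell line determined three times independently. Culture media: HeLa and MCF-7 in Eagle's MEM; L929 and B16F10 in DMEM; MCF 10A in DMEM/F12K with 10% FBS, EGF, hydrocortisone and insulin.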

A549 cells [4] = assay: IC50 determination, sulforhodamine B assay, A549; conditions: A549 cell line, 24 h
Method in brief: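 A549 cells (F-12K medium, 10% FBS) plated at 10 000 cells/well and grown 24 h, then exposed to a range of test compound concentrations for 24 h. Sulforhodamine B read-out: fixation in 50% TCA for 1 h at 4 °C, then 0.4% dye in 1% acetic acid for 1 h, 1% acetic acid washes, and solubilization in 10 mM Tris pH 10.0. Absorbance read at 520 nm. IC50 from nonlinear regression, three independent determinations.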

MCF-7 cells = assay: IC50 determination, sulforhodamine B assay, MCF-7; conditions: MCF-7, one cell cycle
Method in brief: as §2

ROS in HeLa cells = assay: Intracellular ROS by DCFDA dye; conditions: 6 h, control 2.4 ± 0.1
HeLa cells [5] = assay: PI staining of dead cells; conditions: 20 nM, 24 h; control 6%
Method in brief: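 HeLa cells on coverslips (2.5 × 10^4 cells/well, 24 h) given vehicle (0.1% DMSO), 75 or 200 nM test compound, or 20 nM reference agent for 24 h. Plates centrifuged at 2500 rpm for 15 min and washed in PBS. Cells stained with propidium iodide for 15 min at room temperature in the dark and imaged. PI-positive cells counted as a percentage. Two independent sets.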

Structure (SMILES): CC[C@]1(O)C[C@@H]2CN(CCc3c([nH]c4ccccc34)[C@@](C(=O)OC)(c3cc4c(cc3OC)N(C)[C@H]3[C@@](O)(C(=O)OC)[C@H](OC(C)=O)[C@]5(CC)C=CCN6CC[C@]43[C@@H]65)C2)C1 [vinblastine]
- ratio of polymeric to soluble tubulin (tubulin in HeLa cells): 1.4 ± 0.9

Structure (SMILES): COc1ccc(/C=C\c2cc(OC)c(OC)c(OC)c2)cc1O [CA-4, combretastatin A-4]
- mitotic index, phospho-histone staining (percentage of mitotic cells) (HeLa cells [1]): 38 ± 0.3%
- mitotic index, Hoechst staining (HeLa cells [2]): 40 ± 1.2
- inhibition of migration of A549 cells (A549 cells [3]; 10 h): 77 ± 5%
- rate of migration (A549 cells [3]; vehicle 3 ± 0.7): 0.4 ± 0.2 μm/h
- IC50 (MCF 10A cells): 144 ± 31 nM
- IC50 (A549 cells [4]): 112 ± 7 nM
- IC50 (MCF-7 cells): 18 ± 3 nM
- fluorescence intensity of DCFDA per cell (ROS in HeLa cells; 20 nM): 3.6 ± 0.4
- PI-stained positive cells (HeLa cells [5]): 87%

Structure (SMILES): OO [Compound H2O2, H2O2]
- fluorescence intensity of DCFDA per cell (ROS in HeLa cells; 100 μM): 4.5 ± 0.2
